# Screens as filed in PubChem BioAssay.
# Rows were chosen to be rich in hits. Some 9.4% of all compounds tested hit in one or more screens of this group.
# CSC inhib: cancer stem cell inhibition | 1.1% of 300,000 active | cancer stem cell-like cells viability, luminescence | AID 2717 | inhibition, % at 7.5 µM; in the data active = inhibition above about 75%; tested in HMLE shEcad cells
# Beta cell apopt: beta cell apoptosis inhibition. INS-1E cytokine-induced death, ATP luminescence, 48 h; percent of positive-control rescue, neutral wells zero. AID 435005. 0.8% of 300,000 active. protection from apoptosis, % (test concentration not listed);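 active = Every replicate reaches about 75%, or at least half do and their mean reaches it too, limit read from the data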;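 note: 0% = cytokine-treated negative control wells and 100% = positive control rescue; higher means more ATP so stronger rescue from cytokine killing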
# Mdm2-MdmX inh: human Mdm2/MdmX binding inhibition; O15151+Q00987; SaOS-2 split-luciferase Mdm2/MdmX complementation, luminescence; inhibition, % at 8 µM; 3% of 330,000 active; AID 485346;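 active = inhibition of at least 50% at 8 µM in the primary screen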
# Target sequence (O15151 whole entry, looked up): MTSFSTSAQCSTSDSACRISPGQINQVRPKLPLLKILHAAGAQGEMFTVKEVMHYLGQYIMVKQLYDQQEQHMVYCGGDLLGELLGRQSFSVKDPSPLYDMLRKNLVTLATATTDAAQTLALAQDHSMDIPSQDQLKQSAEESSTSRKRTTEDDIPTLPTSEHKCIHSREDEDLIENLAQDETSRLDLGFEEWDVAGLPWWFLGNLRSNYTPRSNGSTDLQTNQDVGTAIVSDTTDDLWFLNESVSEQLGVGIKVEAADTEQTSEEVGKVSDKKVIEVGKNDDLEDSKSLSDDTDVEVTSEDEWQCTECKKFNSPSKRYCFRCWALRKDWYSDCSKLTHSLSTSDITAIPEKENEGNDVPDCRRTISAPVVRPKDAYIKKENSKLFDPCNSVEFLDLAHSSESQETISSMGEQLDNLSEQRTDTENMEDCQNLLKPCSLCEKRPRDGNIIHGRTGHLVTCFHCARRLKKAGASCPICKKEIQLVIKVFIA
# Target sequence (Q00987 whole entry, looked up): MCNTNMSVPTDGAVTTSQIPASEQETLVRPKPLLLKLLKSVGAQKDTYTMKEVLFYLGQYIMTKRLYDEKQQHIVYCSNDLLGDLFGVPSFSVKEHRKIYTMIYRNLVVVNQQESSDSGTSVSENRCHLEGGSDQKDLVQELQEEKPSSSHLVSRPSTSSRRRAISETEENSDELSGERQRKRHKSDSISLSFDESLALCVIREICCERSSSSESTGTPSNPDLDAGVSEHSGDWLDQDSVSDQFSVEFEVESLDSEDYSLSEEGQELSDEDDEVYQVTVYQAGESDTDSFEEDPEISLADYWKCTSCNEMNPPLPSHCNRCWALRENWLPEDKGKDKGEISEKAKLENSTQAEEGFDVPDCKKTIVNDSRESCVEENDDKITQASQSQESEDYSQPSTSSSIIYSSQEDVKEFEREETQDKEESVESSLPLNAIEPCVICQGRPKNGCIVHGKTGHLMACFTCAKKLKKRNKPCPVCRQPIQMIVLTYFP
# Lmaj promast: inhibitors of Leishmania major promastigote growth. Leishmania major promastigotes, resazurin fluorescence viability. inhibition, % at 10 µM. 9% of 200,000 active; in the data active = inhibition above about 50%;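 note: promastigotes grown with compound for 44 hours at 28 °C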
# T cruzi repl: blocks replication of Trypanosoma cruzi. T. cruzi beta-gal in NIH3T3, luminescence, 90 h. inhibition, % (concentration not given with the values). 1.4% of 300,000 active. AID 1885;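 active = mean inhibition across valid replicates above about 55%, limit read from the data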;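 note: signal also drops with host cell toxicity which is not excluded here; 0% = plate median of DMSO wells and 100% = zero luminescence signal; higher percent means less beta-gal luminescence so fewer parasites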
#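 Assay system: NIH/3T3 host cells with β-galactosidase reporter T. cruzi; input: 5,000 host fibroblasts per well; compound: single 50 nL compound addition per well in DMSO; timing: ≥90 h infection period, 3 h prior cell attachment; measured by: GalScreen β-gal luminescence, detergent lysis, 60 min; evaluation: percent inhibition of parasite-derived β-gal signal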
# SKKanGAS inh: inhibitors of SKKanGAS S. pyogenes growth in kanamycin (SK-promoter or general growth effect); BacTiter-Glo, 6 h; inhibition, % at 7.5 µM; 1.3% of 300,000 active; AID 1662;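 active = mean replicate score, as percent of positive control median, at least 50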;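 note: strain carries kanamycin resistance gene driven by streptokinase promoter and grows in 40 µg/ml kanamycin; loss of luminescence reflects streptokinase promoter inhibition or plain growth inhibition; 0% = median of DMSO wells and 100% = positive control at its reference dose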
# Mdm2 MdmX conf: confirmation of human Mdm2/MdmX interaction inhibitors; shares compounds with Mdm2-MdmX inh; Mdm2-MdmX binding, luminescent assay; inhibition, % at 8 µM; 55% of 10,000 active; AID 489028; in the data active = inhibition above about 40%
# Full FLuc ctr: full-length luciferase inhibition in Mdm2/MdmX counter-screen; inhibition, % at 8 µM; shares compounds with Mdm2-MdmX inh; SaOS-2 full-length luciferase counterscreen, luminescence; 77% of 6,200 active;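 active = mean inhibition at 8 µM reaching about 37%, which flags the compound as non-specific, limit read from the data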;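 note: p53-null SaOS-2 cells with luciferase driven by a doxycycline-inducible promoter; compound on cells about two nights before reading with doxycycline added after day one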
# An asterisk follows results filed as active; x = not tested or not shown.
SMILES,CSC inhib,Beta cell apopt,Mdm2-MdmX inh,Lmaj promast,T cruzi repl,SKKanGAS inh,Mdm2 MdmX conf,Full FLuc ctr
CCC(C)NC(=O)c1ccccc1NC(=O)C1COc2ccccc2O1 (stereo not given),-2,-9,16,9,12,-12,x,x
CCCCn1c(Nc2ccccc2)nc2ccccc21,-10,-3,19,1,-5,4,x,x
Cc1ccc(OCCN2CCN(C(=O)CCC(=O)Nc3nnc(CC(C)C)s3)CC2)cc1,6,-3,26,x,9,0,x,x
COc1ccc(-c2csc(N(CCCN(C)C)C(=O)c3ccccc3C)n2)cc1,-2,8,50,x,29,-2,x,x
COc1ccc(C(C)(C)C)cc1NC(=S)NCCN1CCOCC1,-14,-11,3,-3,-17,-4,x,x
Cc1cc(C)c(S(=O)(=O)/N=C2\C=C(Nc3ccc(C(=O)O)cc3)C(=O)c3ccccc32)c(C)c1,x,113*,78*,x,17,112*,68*,51*
CSc1ncc(Cl)c(C(=O)Nc2ccc(C)c(C)c2)n1,6,2,16,x,-9,3,x,x
COc1ccc(CCNC(=O)c2ccc3c(c2)N(Cc2ccccc2)CCS3)cc1OC,23,-4,60*,x,12,24,16,x
CN1CCC(OC(=O)COc2ccc(F)cc2)CC1,-17,-3,11,-9,-8,-2,x,x
Cc1ccc(S(=O)(=O)c2cc3c(=O)n4ccccc4nc3n(C)c2=N)cc1C,-11,-8,86*,x,11,2,24,x
Cc1cc(C)cc(OCC(=O)Nc2cnn(CCCC(=O)O)c2)c1,-15,-6,15,x,-17,3,x,x
O=C(N=Nc1c(O)[nH]c2ccc(F)cc12)C1COc2ccccc2O1 (stereo not given),-15,-7,26,x,-4,23,x,x
COc1ccc(S(=O)(=O)NCC2CCCN(Cc3ccc(O)cc3)C2)cc1 (stereo not given),26,6,16,x,-6,-9,x,x
FC(F)(F)c1cccc(NC(=S)NNC(=S)NCc2ccccc2)c1,57,-2,18,1,24,12,x,x
CC(=O)Nc1ccc(S(=O)(=O)NC2CC(=O)N(c3ccc4c(c3)OCCO4)C2)cc1 (stereo not given),-2,x,-21,x,-9,0,x,x
O=C(CCCN1C(=O)/C(=C/c2ccccc2Cl)SC1=S)N1CCCC1,14,-42,76*,x,14,4,31,x
C=CCn1c(COc2ccccc2)nnc1SCC(=O)N/N=C/c1ccc(C)cc1,7,-8,-7,-1,-8,0,x,x
COc1cc2nc(SCC(N)=O)n(CCC3=CCCCC3)c(=O)c2cc1OC,0,3,80*,1,9,-1,14,x
CCOc1cccc2sc(N(CCCN(C)C)C(=O)c3ccc(C(=O)c4ccccc4)cc3)nc12,3,6,51*,x,24,2,34,x
O=C1N/C(=C/c2ccc(Br)s2)C(=O)N1c1ccccc1,-1,-1,51*,1,-11,-6,26,x
Cc1ccc(C)c(CN2C(=O)c3ccccc3S(=O)c3ccc(C(=O)NCCCN4CCCC4)cc32)c1 (stereo not given),10,2,51*,x,28,0,16,x
CC(C)CCn1c(=O)c2ccccc2n2c(CCC(=O)NC3CCN(Cc4ccccc4)CC3)nnc12,x,2,77*,x,24,-4,58*,49*
CC(=O)Nc1nc(NCc2ccccc2Cl)n(-c2ccccc2)n1,-3,4,-7,x,2,4,x,x
Cc1cc(C)c2nc(NNC(=O)c3ccc(S(=O)(=O)N4CCCC(C)C4)cc3)sc2c1 (stereo not given),119*,107*,83*,98*,61*,92*,86*,45*
O=S(=O)(CCSc1nc2ccccc2o1)c1nc2ccccc2s1,46,-3,83*,98*,-14,2,72*,36
O=C(/C=C/c1ccccc1)c1ccccc1,15,-8,18,17,-13,4,x,x
